Assay results taken from ChEMBL document CHEMBL4393701, “Appendix A. dithioloquinolinethiones as new potential multitargeted antibacterial and antifungal agents: Synthesis, biological evaluation and molecular docking studies” (2019).
Converted amounts (≈) assume the structure as drawn.

What was measured:
Bacillus cereus [1] = assay: Antibacterial activity against Bacillus cereus clinical isolate after 24 hrs by iodonitrotetrazolium chloride dye based microdilution assay; type: functional
How it was run: (§1)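 Fresh overnight cultures adjusted spectrophotometrically to 1×10^5 CFU/mL, giving 1.0×10^4 CFU per well in tryptic soy broth. Compounds were dissolved in 5% DMSO and tested at 0.001-1.0 mg/ml by serial dilution; 5% DMSO was the negative control. After 24 h at 37 °C, 0.2 mg/mL INT solution was added for 30 min at 37 °C and OD read at 655 nm. MIC is the lowest concentration giving significant growth inhibition versus the positive control. Duplicates, repeated three times.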

Bacillus cereus [2] = assay: Bactericidal activity against Bacillus cereus clinical isolate incubated for 24 hrs followed by re-plating on tryptic soy broth; type: functional
How it was run: (§2)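 Bacteria were grown in tryptic soy broth, 1.0×10^4 CFU per well, with compounds in 5% DMSO at 0.001-1.0 mg/ml for 24 h at 37 °C. Then 10 µL was subcultured into fresh TSB. MBC is the lowest concentration showing no growth after subculture, taken as 99.5% kill of the original inoculum. Duplicates, repeated three times.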

Micrococcus flavus [3] = assay: Antibacterial activity against Micrococcus flavus ATCC 10240 after 24 hrs by iodonitrotetrazolium chloride dye based microdilution method; type: functional; conditions: ATCC 10240, 24 h; how it was run: as §1
Micrococcus flavus [4] = assay: Bactericidal activity against Micrococcus flavus ATCC 10240 incubated for 24 hrs followed by re-plating on tryptic soy broth; type: functional; conditions: ATCC 10240, 24 h; how it was run: as §2
Staphylococcus aureus [5] = assay: Antibacterial activity against Staphylococcus aureus ATCC 6538 after 24 hrs by iodonitrotetrazolium chloride dye based microdilution method; type: functional; conditions: ATCC 6538, 24 h; how it was run: as §1
Staphylococcus aureus [6] = assay: Bactericidal activity against Staphylococcus aureus ATCC 6538 incubated for 24 hrs followed by re-plating on tryptic soy broth; type: functional; conditions: ATCC 6538, 24 h; how it was run: as §2
Listeria monocytogenes [7] = assay: Antibacterial activity against Listeria monocytogenes NCTC 7973 after 24 hrs by iodonitrotetrazolium chloride dye based microdilution method; type: functional; conditions: NCTC 7973, 24 h; how it was run: as §1
Listeria monocytogenes [8] = assay: Bactericidal activity against Listeria monocytogenes NCTC 7973 incubated for 24 hrs followed by re-plating on tryptic soy broth; type: functional; conditions: NCTC 7973, 24 h; how it was run: as §2
Enterobacter cloacae [9] = assay: Antibacterial activity against Enterobacter cloacae clinical isolate after 24 hrs by iodonitrotetrazolium chloride dye based microdilution method; type: functional; how it was run: as §1
Enterobacter cloacae [10] = assay: Bactericidal activity against Enterobacter cloacae incubated for 24 hrs followed by re-plating on tryptic soy broth; type: functional; how it was run: as §2
Pseudomonas aeruginosa [11] = assay: Antibacterial activity against Pseudomonas aeruginosa ATCC 27853 after 24 hrs by iodonitrotetrazolium chloride dye based microdilution method; type: functional; conditions: ATCC 27853, 24 h; how it was run: as §1
Pseudomonas aeruginosa [12] = assay: Bactericidal activity against Pseudomonas aeruginosa ATCC 27853 incubated for 24 hrs followed by re-plating on tryptic soy broth; type: functional; conditions: ATCC 27853, 24 h; how it was run: as §2
Salmonella typhimurium [13] = assay: Antibacterial activity against Salmonella typhimurium ATCC 13311 after 24 hrs by iodonitrotetrazolium chloride dye based microdilution method; type: functional, Salmonella enterica subsp. enterica serovar Typhimurium; conditions: Salmonella enterica, ATCC 13311, 24 h; how it was run: as §1
Salmonella typhimurium [14] = assay: Bactericidal activity against Salmonella typhimurium ATCC 13311 incubated for 24 hrs followed by re-plating on tryptic soy broth; type: functional, Salmonella enterica subsp. enterica serovar Typhimurium; conditions: Salmonella enterica, ATCC 13311, 24 h; how it was run: as §2
Escherichia coli [15] = assay: Antibacterial activity against Escherichia coli ATCC 35210 after 24 hrs by iodonitrotetrazolium chloride dye based microdilution method; type: functional; conditions: ATCC 35210, 24 h; how it was run: as §1
Escherichia coli [16] = assay: Bactericidal activity against Escherichia coli ATCC 35210 incubated for 24 hrs followed by re-plating on tryptic soy broth; type: functional; conditions: ATCC 35210, 24 h; how it was run: as §2
Aspergillus fumigatus [17] = assay: Antifungal activity against Aspergillus fumigatus ATCC 1022 after 72 hrs by microdilution technique; type: functional; conditions: ATCC 1022, 72 h
How it was run: (§3)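 Spores were washed off malt agar with 0.85% saline containing 0.1% Tween 80 and adjusted to about 1.0×10^5 per well. Compounds in 5% DMSO were serially diluted (0.001-1.0 mg/ml) in malt broth with inoculum. Plates were shaken at 160 rpm for 72 h at 28 °C. MIC is the lowest concentration without visible growth under a binocular microscope. Three independent experiments in duplicate.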

Aspergillus fumigatus [18] = assay: Fungicidal activity against Aspergillus fumigatus ATCC 1022 incubated for 72 hrs followed by sub-culturing on broth malt medium and measured after 72 hrs; type: functional; conditions: ATCC 1022, 72 h
How it was run: (§4)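 After 72 h exposure in malt broth, 2 µL from test wells was subcultured into wells holding 100 µL broth and incubated a further 72 h at 28 °C. MFC is the lowest concentration with no visible growth, taken as 99.5% kill of the original inoculum. Three independent experiments in duplicate.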

Aspergillus versicolor [19] = assay: Antifungal activity against Aspergillus versicolor ATCC 11730 after 72 hrs by microdilution method; type: functional; conditions: ATCC 11730, 72 h; how it was run: as §3
Aspergillus versicolor [20] = assay: Fungicidal activity against Aspergillus versicolor ATCC 11730 incubated for 72 hrs followed by sub-culturing on broth malt medium and measured after 72 hrs; type: functional; conditions: ATCC 11730, 72 h; how it was run: as §4
Aspergillus ochraceus [21] = assay: Antifungal activity against Aspergillus ochraceus ATCC 12066 after 72 hrs by microdilution technique; type: functional; conditions: ATCC 12066, 72 h; how it was run: as §3
Aspergillus ochraceus [22] = assay: Fungicidal activity against Aspergillus ochraceus ATCC 12066 incubated for 72 hrs followed by sub-culturing on broth malt medium and measured after 72 hrs; type: functional; conditions: ATCC 12066, 72 h; how it was run: as §4
Aspergillus niger [23] = assay: Antifungal activity against Aspergillus niger ATCC 6275 after 72 hrs by microdilution technique; type: functional; conditions: ATCC 6275, 72 h; how it was run: as §3
Aspergillus niger [24] = assay: Fungicidal activity against Aspergillus niger ATCC 6275 incubated for 72 hrs followed by sub-culturing on broth malt medium and measured after 72 hrs; type: functional; conditions: ATCC 6275, 72 h; how it was run: as §4
Trichoderma viride [25] = assay: Antifungal activity against Trichoderma viride IAM 5061 after 72 hrs by microdilution technique; type: functional; conditions: IAM 5061, 72 h; how it was run: as §3
Trichoderma viride [26] = assay: Fungicidal activity against Trichoderma viride IAM 5061 incubated for 72 hrs followed by sub-culturing on broth malt medium and measured after 72 hrs; type: functional; conditions: IAM 5061, 72 h; how it was run: as §4
Penicillium ochrochloron [27] = assay: Antifungal activity against Penicillium ochrochloron ATCC 9112 after 72 hrs by microdilution technique; type: functional; conditions: ATCC 9112, 72 h; how it was run: as §3
Penicillium ochrochloron [28] = assay: Fungicidal activity against Penicillium ochrochloron ATCC 9112 incubated for 72 hrs followed by sub-culturing on broth malt medium and measured after 72 hrs; type: functional; conditions: ATCC 9112, 72 h; how it was run: as §4
[29] = Antifungal activity against Penicillium funiculosum ATCC 36839 after 72 hrs by microdilution technique; type: functional; conditions: Talaromyces pinophilus, ATCC 36839, 72 h; how it was run: as §3
[30] = Fungicidal activity against Penicillium funiculosum ATCC 36839 incubated for 72 hrs followed by sub-culturing on broth malt medium and measured after 72 hrs; type: functional; conditions: Talaromyces pinophilus, ATCC 36839, 72 h; how it was run: as §4
Penicillium cyclopium [31] = assay: Antifungal activity against Penicillium verrucosum var. cyclopium food isolate after 72 hrs by microdilution technique; type: functional; how it was run: as §3
Penicillium cyclopium [32] = assay: Fungicidal activity against Penicillium verrucosum var. cyclopium food isolate incubated for 72 hrs followed by sub-culturing on broth malt medium and measured after 72 hrs; type: functional; how it was run: as §4

| SMILES | MIC (Bacillus cereus [1]) | MBC (Bacillus cereus [2]) | MIC (Micrococcus flavus [3]) | MBC (Micrococcus flavus [4]) | MIC (Staphylococcus aureus [5]) | MBC (Staphylococcus aureus [6]) | MIC (Listeria monocytogenes [7]) | MBC (Listeria monocytogenes [8]) | MIC (Enterobacter cloacae [9]) | MBC (Enterobacter cloacae [10]) | MIC (Pseudomonas aeruginosa [11]) | MBC (Pseudomonas aeruginosa [12]) | MIC (Salmonella typhimurium [13]) | MBC (Salmonella typhimurium [14]) | MIC (Escherichia coli [15]) | MBC (Escherichia coli [16]) | MIC (Aspergillus fumigatus [17]) | MFC (Aspergillus fumigatus [18]) | MIC (Aspergillus versicolor [19]) | MFC (Aspergillus versicolor [20]) | also measured |
| --- | --- | --- | --- | --- | --- | --- | --- | --- | --- | --- | --- | --- | --- | --- | --- | --- | --- | --- | --- | --- | --- |
| Cc1ccc2c(c1)-c1c(ssc1=S)C(C)(C)N2C(=O)CSc1nn(-c2ccccc2)c(=S)s1 | 27.5 µM (≈ 15 µg/mL) | 55 µM (≈ 30 µg/mL) | 27.5 µM (≈ 15 µg/mL) | 55 µM (≈ 30 µg/mL) | 27.5 µM (≈ 15 µg/mL) | 55 µM (≈ 30 µg/mL) | 27.5 µM (≈ 15 µg/mL) | 55 µM (≈ 30 µg/mL) | 27.5 µM (≈ 15 µg/mL) | 55 µM (≈ 30 µg/mL) | 27.5 µM (≈ 15 µg/mL) | 55 µM (≈ 30 µg/mL) | 27.5 µM (≈ 15 µg/mL) | 55 µM (≈ 30 µg/mL) | 27.5 µM (≈ 15 µg/mL) | 55 µM (≈ 30 µg/mL) | 8.24 ×10⁻² mM | 22 ×10⁻² mM | 22 ×10⁻² mM | 44 ×10⁻² mM | MIC (Aspergillus ochraceus [21]): 1.47 ×10⁻² mM; MFC (Aspergillus ochraceus [22]): 2.75 ×10⁻² mM; MIC (Aspergillus niger [23]): 2.02 ×10⁻² mM; MFC (Aspergillus niger [24]): 5.5 ×10⁻² mM; MIC (Trichoderma viride [25]): 1.1 ×10⁻² mM; MFC (Trichoderma viride [26]): 1.47 ×10⁻² mM; MIC (Penicillium ochrochloron [27]): 2.75 ×10⁻² mM; MFC (Penicillium ochrochloron [28]): 5.5 ×10⁻² mM; MIC [29]: 2.75 ×10⁻² mM; MFC [30]: 5.5 ×10⁻² mM; MIC (Penicillium cyclopium [31]): 22 ×10⁻² mM; MFC (Penicillium cyclopium [32]): 44 ×10⁻² mM |
| CC1(C)c2ssc(=S)c2-c2cccc3c2N1C(=O)/C3=N/NC(N)=S | 38.2 µM (≈ 15 µg/mL) | 76.4 µM (≈ 30 µg/mL) | 38.2 µM (≈ 15 µg/mL) | 76.4 µM (≈ 30 µg/mL) | 38.2 µM (≈ 15 µg/mL) | 76.4 µM (≈ 30 µg/mL) | 38.2 µM (≈ 15 µg/mL) | 76.4 µM (≈ 30 µg/mL) | 38.2 µM (≈ 15 µg/mL) | 76.4 µM (≈ 30 µg/mL) | 38.2 µM (≈ 15 µg/mL) | 76.4 µM (≈ 30 µg/mL) | 38.2 µM (≈ 15 µg/mL) | 76.4 µM (≈ 30 µg/mL) | 38.2 µM (≈ 15 µg/mL) | 76.4 µM (≈ 30 µg/mL) | 7.64 ×10⁻² mM | 15.2 ×10⁻² mM | 11.5 ×10⁻² mM | 30.6 ×10⁻² mM | MIC (Aspergillus ochraceus [21]): 15.2 ×10⁻² mM; MFC (Aspergillus ochraceus [22]): 30.6 ×10⁻² mM; MIC (Aspergillus niger [23]): 15.2 ×10⁻² mM; MFC (Aspergillus niger [24]): 30.6 ×10⁻² mM; MIC (Trichoderma viride [25]): 1.52 ×10⁻² mM; MFC (Trichoderma viride [26]): 3.82 ×10⁻² mM; MIC (Penicillium ochrochloron [27]): 3.82 ×10⁻² mM; MFC (Penicillium ochrochloron [28]): 7.64 ×10⁻² mM; MIC [29]: 11.5 ×10⁻² mM; MFC [30]: 30.6 ×10⁻² mM; MIC (Penicillium cyclopium [31]): 11.5 ×10⁻² mM; MFC (Penicillium cyclopium [32]): 30.6 ×10⁻² mM |
| COc1cc2c3c(c1)-c1c(ssc1=S)C(C)(C)N3C(=O)/C2=C1\SC(=S)NC1=O | 64.6 µM (≈ 30 µg/mL) | 129 µM (≈ 59.9 µg/mL) | 96.9 µM (≈ 45 µg/mL) | 129 µM (≈ 59.9 µg/mL) | 64.6 µM (≈ 30 µg/mL) | 129 µM (≈ 59.9 µg/mL) | 258 µM (≈ 120 µg/mL) | 517 µM (≈ 240 µg/mL) | 64.6 µM (≈ 30 µg/mL) | 129 µM (≈ 59.9 µg/mL) | 129 µM (≈ 60 µg/mL) | 258 µM (≈ 120 µg/mL) | 64.6 µM (≈ 30 µg/mL) | 129 µM (≈ 60 µg/mL) | 96.9 µM (≈ 45 µg/mL) | 129 µM (≈ 59.9 µg/mL) | 25.8 ×10⁻² mM | 51.6 ×10⁻² mM | 12.9 ×10⁻² mM | 25.8 ×10⁻² mM | MIC (Aspergillus ochraceus [21]): 1.72 ×10⁻² mM; MFC (Aspergillus ochraceus [22]): 3.23 ×10⁻² mM; MIC (Aspergillus niger [23]): 25.8 ×10⁻² mM; MFC (Aspergillus niger [24]): 51.6 ×10⁻² mM; MIC (Trichoderma viride [25]): 1.72 ×10⁻² mM; MFC (Trichoderma viride [26]): 3.23 ×10⁻² mM; MIC (Penicillium ochrochloron [27]): 3.23 ×10⁻² mM; MFC (Penicillium ochrochloron [28]): 6.46 ×10⁻² mM; MIC [29]: 12.9 ×10⁻² mM; MFC [30]: 25.8 ×10⁻² mM; MIC (Penicillium cyclopium [31]): 25.8 ×10⁻² mM; MFC (Penicillium cyclopium [32]): 51.6 ×10⁻² mM |
